Experimental data taken from ChEMBL document CHEMBL4325893, “Synthesis and antibacterial profiles of targeted triclosan derivatives” (2019).
≈ marks a conversion by molar mass, not a printed value.

What was measured:
[1] = Antibacterial activity against Salmonella enterica subspecies enterica serotype Nottingham NCTC 7832 after 18 hrs; assay type: functional, Salmonella enterica subsp. enterica serovar Nottingham; settings: NCTC 7832, 18 h
In short: (§1)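 Broth microdilution in Nutrient Broth No. 2; stocks in ethanol diluted to 0.01–128 µg/ml (triclosan) or 0.25–256 µg/ml (glycosides). Overnight 37 °C NB2 cultures diluted 1 in 10^4 in saline and added to the dilutions. Incubation at 37 °C with agitation, OD read every 15 min; MIC is the lowest concentration preventing any OD rise after 18 h.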

[2] = system: Staphylococcus aureus; experiment: Antibacterial activity against Staphylococcus aureus ATCC 25923 after 18 hrs; assay type: functional; settings: ATCC 25923, 18 h; in short: as §1
[3] = system: Salmonella enterica subsp. enterica serovar Abony; experiment: Antibacterial activity against Salmonella enterica subspecies enterica serotype Abony NCTC 6017 after 18 hrs; assay type: functional; settings: NCTC 6017, 18 h; in short: as §1
[4] = system: Staphylococcus aureus; experiment: Antibacterial activity against Staphylococcus aureus ATCC 6538P after 18 hrs; assay type: functional; in short: as §1
[5] = system: Pseudomonas aeruginosa; experiment: Antibacterial activity against Pseudomonas aeruginosa ATCC 27853 after 18 hrs; assay type: functional; settings: ATCC 27853, 18 h; in short: as §1
[6] = system: Hafnia alvei; experiment: Antibacterial activity against Hafnia alvei 13337 after 18 hrs; assay type: functional; settings: Hafnia alvei, 13337, 18 h; in short: as §1
[7] = system: Klebsiella pneumoniae; experiment: Antibacterial activity against Klebsiella pneumoniae ATCC 13883 after 18 hrs; assay type: functional; settings: ATCC 13883, 18 h; in short: as §1
[8] = system: Streptococcus agalactiae; experiment: Antibacterial activity against Streptococcus agalactiae OCC 182 after 18 hrs; assay type: functional; settings: OCC 182, 18 h
In short: (§2)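 Broth microdilution in Nutrient Broth No. 2. Ethanol stocks were diluted in broth to 0.01–128 µg/ml for triclosan and 0.25–256 µg/ml for glycosides. Overnight 37°C NB2 cultures were diluted 1 in 10^4 in saline and added to the wells. Plates were incubated at 37°C with OD read every 15 min after agitation. MIC was the lowest concentration giving no OD increase at 18 h.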

[9] = system: Citrobacter freundii; experiment: Antibacterial activity against Citrobacter freundii OCC 851 after 18 hrs; assay type: functional; settings: OCC 851, 18 h; in short: as §1
[10] = system: Klebsiella pneumoniae; experiment: Antibacterial activity against Klebsiella pneumoniae ATCC 10031 after 18 hrs; assay type: functional; settings: ATCC 10031, 18 h; in short: as §1
[11] = Antibacterial activity against Salmonella enterica subspecies enterica serotype Virchow NCTC 5742 after 18 hrs; assay type: functional, Salmonella enterica subsp. enterica serovar Virchow; settings: NCTC 5742, 18 h; in short: as §1
[12] = Antibacterial activity against Enterobacter cloacae ATCC 13047 after 18 hrs; assay type: functional, Enterobacter cloacae subsp. cloacae; settings: ATCC 13047, 18 h; in short: as §1
[13] = system: Staphylococcus saprophyticus; experiment: Antibacterial activity against Staphylococcus saprophyticus ATCC 15305 after 18 hrs; assay type: functional; settings: ATCC 15305, 18 h; in short: as §2
[14] = system: Escherichia hermannii; experiment: Antibacterial activity against Escherichia hermannii 33650 after 18 hrs; assay type: functional; settings: Atlantibacter hermannii, 33650, 18 h; in short: as §1
[15] = system: Proteus mirabilis; experiment: Antibacterial activity against Proteus mirabilis ATCC 12453 after 18 hrs; assay type: functional; settings: ATCC 12453, 18 h; in short: as §1
[16] = system: Streptococcus pneumoniae; experiment: Antibacterial activity against Streptococcus pneumoniae ATCC 49619 after 18 hrs; assay type: functional; settings: ATCC 49619, 18 h; in short: as §2
[17] = system: Staphylococcus aureus; experiment: Antibacterial activity against Staphylococcus aureus ATCC 29213 after 18 hrs; assay type: functional; settings: ATCC 29213, 18 h; in short: as §1
[18] = Antibacterial activity against Salmonella enterica subspecies enterica serotype Arizonae OCC 706 after 18 hrs; assay type: functional, Salmonella enterica subsp. enterica serovar Arizonae; settings: OCC 706, 18 h; in short: as §1
[19] = system: Escherichia coli; experiment: Antibacterial activity against Escherichia coli ATCC 10536 after 18 hrs; assay type: functional; settings: ATCC 10536, 18 h; in short: as §1
[20] = Antibacterial activity against Salmonella enterica subspecies enterica serotype Indiana OCC 597 after 18 hrs; assay type: functional, Salmonella enterica subsp. enterica serovar Indiana; settings: OCC 597, 18 h; in short: as §1
[21] = system: Salmonella enteritidis; experiment: Antibacterial activity against Salmonella enterica subspecies enterica serotype Enteritidis 13076 after 18 hrs; assay type: functional, Salmonella enterica subsp. enterica serovar Enteritidis; settings: Salmonella enterica, 13076, 18 h; in short: as §1
[22] = system: Staphylococcus aureus; experiment: Antibacterial activity against Staphylococcus aureus ATCC 6538 after 18 hrs; assay type: functional; settings: ATCC 6538, 18 h; in short: as §1
[23] = system: Staphylococcus haemolyticus; experiment: Antibacterial activity against Staphylococcus haemolyticus OCC 2223 after 18 hrs; assay type: functional; settings: OCC 2223, 18 h; in short: as §2
[24] = system: Staphylococcus epidermidis; experiment: Antibacterial activity against Staphylococcus epidermidis 155 after 18 hrs; assay type: functional; settings: Staphylococcus epidermidis, 155, 18 h; in short: as §1
[25] = system: Escherichia coli; experiment: Antibacterial activity against Escherichia coli NCTC 13216 after 18 hrs; assay type: functional; settings: NCTC 13216, 18 h; in short: as §1
[26] = system: Staphylococcus epidermidis; experiment: Antibacterial activity against Staphylococcus epidermidis ATCC 12228 after 18 hrs; assay type: functional; settings: ATCC 12228, 18 h; in short: as §1
[27] = system: Escherichia coli; experiment: Antibacterial activity against Escherichia coli ATCC 35218 after 18 hrs; assay type: functional; settings: ATCC 35218, 18 h; in short: as §1
[28] = Antibacterial activity against Salmonella enterica subspecies enterica serotype Dublin OCC 627 after 18 hrs; assay type: functional, Salmonella enterica subsp. enterica serovar Dublin; settings: OCC 627, 18 h; in short: as §1

- MIC [1]: 2 to 8 µg/mL (≈ 4.43 to 17.7 µM)
- MIC [2]: 1 µg/mL (≈ 2.21 µM)
- MIC [3]: 2 to 8 µg/mL (≈ 4.43 to 17.7 µM)
- MIC [4]: 1 µg/mL (≈ 2.21 µM)
- MIC [5]: > 256 µg/mL
- MIC [6]: 1 µg/mL (≈ 2.21 µM)
- MIC [7]: 1 µg/mL (≈ 2.21 µM)
- MIC [8]: 128 µg/mL (≈ 283 µM)
- MIC [9]: 4 µg/mL (≈ 8.86 µM)
- MIC [10]: 1 µg/mL (≈ 2.21 µM)
- MIC [11]: 2 to 8 µg/mL (≈ 4.43 to 17.7 µM)
- MIC [12]: 1 µg/mL (≈ 2.21 µM)
- MIC [13]: 4 µg/mL (≈ 8.86 µM)
- MIC [14]: 1 µg/mL (≈ 2.21 µM)
- MIC [15]: 2 µg/mL (≈ 4.43 µM)
- MIC [16]: 32 µg/mL (≈ 70.8 µM)
- MIC [17]: 1 µg/mL (≈ 2.21 µM)
- MIC [18]: 2 to 8 µg/mL (≈ 4.43 to 17.7 µM)
- MIC [19]: 2 to 8 µg/mL (≈ 4.43 to 17.7 µM)
- MIC [20]: 2 to 8 µg/mL (≈ 4.43 to 17.7 µM)
- MIC [21]: 2 to 8 µg/mL (≈ 4.43 to 17.7 µM)
- MIC [22]: 1 µg/mL (≈ 2.21 µM)
- MIC [24]: 1 µg/mL (≈ 2.21 µM)
- MIC [25]: 2 to 8 µg/mL (≈ 4.43 to 17.7 µM)
- MIC [26]: 1 µg/mL (≈ 2.21 µM)
- MIC [27]: 2 to 8 µg/mL (≈ 4.43 to 17.7 µM)
- MIC [28]: 2 to 8 µg/mL (≈ 4.43 to 17.7 µM)
SMILES: OC[C@H]1O[C@H](Oc2cc(Cl)ccc2Oc2ccc(Cl)cc2Cl)[C@H](O)[C@@H](O)[C@@H]1O
- MIC [23]: 1 µg/mL (≈ 2.21 µM)
